High-throughput results from PubChem.
IMP-1 inhibitor: IMP-1 metallo-beta-lactamase inhibitors, primary screen, biochemical, epi-absorbance readout, Pseudomonas aeruginosa enzyme; hit rate 0.45% among 290,000; inhibition, % at 5.6 µM; AID 1556, 2009; purified IMP-1, nitrocefin hydrolysis, epi-absorbance fluorescence;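 active = inhibition above the mean plus 3 SD of all compounds in the same screening run, cut at about 4.5% in these data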
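System: purified IMP-1; amount: IMP-1 0.2 nM before substrate addition; compound: single dose, 5.6 µM; times: 25 °C, 15 min preincubation, 25 min reaction; signal: Epi-absorbance via hydrolysed-nitrocefin quenching of white-plate fluorescence, 480/530 nm, EDTA stop; benchmarks: DMSO with and without IMP-1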
SUMO HTRF inh: inhibitors of in vitro SUMOylation cascade, primary screen, biochemical, HTRF, uHTS; HTRF SUMOylation assay, SAE1/SAE2 + UBC9; inhibition, % at 35 µM; hit rate 0.36% among 290,000; AID 2006, 2009; in the data active = inhibition above about 50%, passing the limit was not always enough
Target sequence (P63279 whole entry, looked up): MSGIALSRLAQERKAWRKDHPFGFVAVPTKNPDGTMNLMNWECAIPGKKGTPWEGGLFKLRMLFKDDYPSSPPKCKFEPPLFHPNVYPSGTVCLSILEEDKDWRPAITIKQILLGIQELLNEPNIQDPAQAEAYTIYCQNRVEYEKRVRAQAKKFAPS
DNA FID counter: compounds displacing fluorescent DNA intercalator, primary screen, artefact control for HCV NS3 helicase inhibitor project, biochemical, FID fluorescence. DNA fluorescent intercalator displacement. inhibition, % at 7.9 µM. hit rate 0.17% among 290,000; in the data active = inhibition above about 37%;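 note: higher means more ethidium bromide displaced from hairpin DNA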
VIM-2 inhibitor: VIM-2 metallo-beta-lactamase inhibitors, primary screen, biochemical, epi-absorbance readout, Pseudomonas aeruginosa enzyme. inhibition, % at 5.6 µM. hit rate 0.89% among 290,000. purified VIM-2, nitrocefin hydrolysis, epi-absorbance fluorescence;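 active = inhibition above the mean of all tested compounds plus 3 SD, cutoff set per screening run, cut at about 7.5% in these data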;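 note: red hydrolysis product quenches plate fluorescence so inhibitors raise well fluorescence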
Mot1-301 SUMO: yeast Mot1-301 growth rescue at high temperature, primary screen, SUMOylation pathway inhibitor project, S. cerevisiae, ATP luminescence, 38.5C; S. cerevisiae Mot1-301 growth rescue; percent above DMSO median, 100 means doubled; growth rescue, % at 18.8 µM; hit rate 1% among 320,000;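 active = every valid replicate shows activation above 250% relative to neutral control wells; inactive = the rest, any valid replicate at or below 250%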
NALP1 yeast inh: NALP1 inflammasome inhibitors in reconstituted yeast, colorimetric, S. cerevisiae, triplicate retest; S. cerevisiae NALP1/ASC/caspase-1 growth, X-gal OD620, 72 h; inhibition, % at 10 µM; hit rate 0.61% among 280,000; AID 2071, 2009; in the data active = inhibition mostly above about 24%, no sharp cut-off; inactive = mostly below about 32%
Yeast Mot1 SUMO: growth restoration of Mot1-301 yeast on galactose, dose response, SUMO pathway inhibitor project, whole organism, S. cerevisiae, ATP luminescence, cherry-picked samples; shares compounds with Mot1-301 SUMO; S. cerevisiae Mot1-301 galactose growth, 24 h; -100 = growth of slx-deleted rescue strain; growth activity, percent, % at 42 µM; 2,300 tested, under 10 active;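 active = Signal drops as the depositor expects, and the fitted half-maximal dose is no more than ten times the top valid tested dose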;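 note: more negative values mean stronger growth rescue toward the control strain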
Each line names hits and unclear results; the compound was inactive in the other large screens (follow-up assays come after a bar, where shown). Most compounds without a hit are left out; they make up all but 2.9% or so of the library.

CCCc1nn2c(=O)cc(CSCC(=O)Nc3ccc(OC)cc3)nc2s1	Mot1-301 SUMO 538.8 | Yeast Mot1 SUMO inactive
O=C(CCC(=O)OC(C(=O)c1ccccc1)c1ccccc1)Nc1ccccc1 (centres undefined)	Mot1-301 SUMO 414.9 | Yeast Mot1 SUMO inactive
OC(COc1ccccc1)Cn1c2ccccc2c2ccccc21 (centres undefined)	Mot1-301 SUMO 373.8 | Yeast Mot1 SUMO inactive
COc1ccc2[nH]cc(C(=O)C(=O)N3CCCCC3)c2c1	Mot1-301 SUMO 695 | Yeast Mot1 SUMO inactive
O=C(Oc1ccccc1N1C(=O)C2CC=CCC2C1=O)c1ccc(Br)cc1 (centres undefined)	Mot1-301 SUMO 549.1 | Yeast Mot1 SUMO inactive
CN(C)/C=N/NC(=O)c1ccccc1	Mot1-301 SUMO 921 | Yeast Mot1 SUMO inactive
O=C(N/N=C/c1cc(Br)cs1)c1ccccc1[N+](=O)[O-]	none
N#Cc1c(NC(=O)C(=O)NCCCN2CCOCC2)sc2c1CCCC2	none
Nn1c(-c2cccc([N+](=O)[O-])c2)nc2ccccc2c1=O	none
Cc1cc(C(=O)NNC(=O)c2ccc(C)s2)c(C)o1	Mot1-301 SUMO 476 (no result: IMP-1 inhibitor, SUMO HTRF inh, DNA FID counter, VIM-2 inhibitor, NALP1 yeast inh) | Yeast Mot1 SUMO inactive
NC(=O)CC(NC(=O)Cc1cccc2ccccc12)c1ccc(NCCCN2CCCC2=O)c([N+](=O)[O-])c1 (centres undefined)	Mot1-301 SUMO active | Yeast Mot1 SUMO inactive
COc1cc(-c2cc(C(=O)Nc3ccc(C)c(S(=O)(=O)N4CCOCC4)c3)c3ccccc3n2)cc(OC)c1OC	none (no result: IMP-1 inhibitor, SUMO HTRF inh, DNA FID counter, VIM-2 inhibitor, NALP1 yeast inh)
O=C(Nc1ccc(F)cc1)Oc1ccccc1N1CCOCC1	none
Cc1c(N=Cc2cc(Br)cc(Br)c2O)cccc1C(=O)O	Mot1-301 SUMO 919.5, NALP1 yeast inh 57.6 | Yeast Mot1 SUMO inactive
CN(CC(=O)Nc1ccc(F)c(F)c1F)C(=O)c1n[nH]c(=O)c2ccccc12	none (no result: IMP-1 inhibitor, SUMO HTRF inh, DNA FID counter, VIM-2 inhibitor, NALP1 yeast inh)
COc1ccc(Cl)cc1NC(=O)C1CCCN(c2cc(C)nc3ncnn23)C1 (centres undefined)	Mot1-301 SUMO 733 | Yeast Mot1 SUMO inactive
NN/C(=C\[N+](=O)[O-])Nc1ccc(Cl)cc1	none
Cc1ccc(O)c(CO)n1	none
CCN(CC)C(=O)CN1C(=O)NC2(CCc3ccccc3C2)C1=O (centres undefined)	none
CCOC(=O)C1(Cc2cccc(F)c2)CCN(C(=O)c2cnccn2)CC1	Mot1-301 SUMO 632 | Yeast Mot1 SUMO inactive
COC(=O)CN(C(=S)Nc1ccc(F)cc1)C1CC(=O)N(c2ccccc2)C1=O (centres undefined)	Mot1-301 SUMO 652.7 | Yeast Mot1 SUMO inactive
CCCCCNC(=O)c1cn(CC)c2cc(N3CCN(C)CC3)c(F)cc2c1=O	none
C/C(=N\NC(=O)c1cc(C)nc2ccc(C)cc12)c1ccncc1	none
COc1ccc(NS(=O)(=O)c2ccc3c(c2)NC(=O)CC(=O)N3)cc1OC	none
O=C(Nc1cccc(O)c1)C(Cc1ccccc1)N1C(=O)c2cccc3cccc(c23)C1=O (centres undefined)	Mot1-301 SUMO 854.6 (no result: NALP1 yeast inh) | Yeast Mot1 SUMO inactive
Cc1ccc(CN(C)C(=O)c2ccc3c(c2)NC(=O)CS3)o1	Mot1-301 SUMO 363.8 (no result: NALP1 yeast inh) | Yeast Mot1 SUMO inactive
Brc1ccc(-c2cn3cccnc3n2)cc1	Mot1-301 SUMO 662 (no result: NALP1 yeast inh) | Yeast Mot1 SUMO inactive
O=c1cnc2cc([N+](=O)[O-])ccc2[nH]1	Mot1-301 SUMO 848 | Yeast Mot1 SUMO inactive
Cc1cccc(N2C(=O)CSC2c2cccnc2)c1 (centres undefined)	Mot1-301 SUMO 686.5 | Yeast Mot1 SUMO inactive
Cc1ccc(S(=O)(=O)N2C(=O)CCC2C(=O)O/N=C(\N)c2ccccc2)cc1 (centres undefined)	none
CC1=C(C(N)=O)C(c2ccccn2)n2nc(SCc3ccccc3Cl)nc2N1 (centres undefined)	Mot1-301 SUMO 384.3 | Yeast Mot1 SUMO inactive
COc1cccc(S(=O)(=O)Nc2cccc(C(=O)N3CCOCC3)c2)c1	Mot1-301 SUMO 477.8 | Yeast Mot1 SUMO inactive
c1ccc2[nH]c(CSc3ncnc4c3oc3ccccc34)nc2c1	none
Clc1ccccc1C(c1ccccc1)(c1ccccc1)n1ccnc1	Mot1-301 SUMO 662 | Yeast Mot1 SUMO inactive
Oc1cccc(/C=N/N2CCN(c3ccccn3)CC2)c1	Mot1-301 SUMO 547 | Yeast Mot1 SUMO inactive
CN(Cc1ccc(C(C)(C)C)cc1)C(=O)c1ccc2c(=O)n3c(nc2c1)CCC3	Mot1-301 SUMO 399.2 (no result: IMP-1 inhibitor, SUMO HTRF inh, DNA FID counter, VIM-2 inhibitor, NALP1 yeast inh) | Yeast Mot1 SUMO inactive
O=c1[nH]nc(Cc2ccc(-c3ccccc3Cl)o2)c2ccccc12	Mot1-301 SUMO 360 | Yeast Mot1 SUMO inactive
N=C1C2=C3Sc4ccccc4N3CCCC2=NN1c1cccc(S(=O)(=O)O)c1	none
COc1ccccc1CCNC(=O)/C(=C/c1cccnc1)NC(=O)c1ccccc1	Mot1-301 SUMO 391.2 | Yeast Mot1 SUMO inactive
O=[N+]([O-])CC(c1ccc(F)cc1)c1c[nH]c2ccccc12 (centres undefined)	none
CCOc1ccc(/C=N/NC(=O)c2ccc(CSc3nc4ccccc4[nH]3)cc2)cc1	Mot1-301 SUMO 508 | Yeast Mot1 SUMO inactive
O=C(COc1ccccc1)Nc1ccc(OC(F)(F)C(F)F)c(NC(=O)COc2ccccc2)c1	Mot1-301 SUMO 961.0 | Yeast Mot1 SUMO inactive
CC1CCCCC1NC(=O)c1c(O)nc2ccccn2c1=O (centres undefined)	none (no result: IMP-1 inhibitor, SUMO HTRF inh, DNA FID counter, VIM-2 inhibitor, NALP1 yeast inh)
Cc1ccc(NC(=O)c2c3c(nc4ccccc24)CCC3)cc1	none
COc1cc(C(=O)NCCC2=CCCCC2)ccc1OC1CCN(C(C)=O)CC1	Mot1-301 SUMO 547 | Yeast Mot1 SUMO inactive
Cc1ccc(S(=O)(=O)N(C)c2ccc(OC(=O)CN3C(=O)NC4(CCCC4)C3=O)cc2)cc1C	Mot1-301 SUMO active (no result: IMP-1 inhibitor, SUMO HTRF inh, DNA FID counter, VIM-2 inhibitor, NALP1 yeast inh) | Yeast Mot1 SUMO inactive
CCOc1ccc2nc(C(C)O)[nH]c2c1 (centres undefined)	Mot1-301 SUMO active | Yeast Mot1 SUMO inactive
Cc1ccc(-c2[nH]ncc2CNCCc2cnn(-c3ccccc3)c2)cc1C	Mot1-301 SUMO 923.2 | Yeast Mot1 SUMO inactive
